Bioassay records from PubChem BioAssay.
APJ antag = APJ receptor antagonism. AID 2521. inhibition, % at 20 µM. CHO-K1 APJ beta-arrestin complementation, luminescence. P35414. 330,000 tested, 0.32% active;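 active = inhibition above about 40% at 20 µM, limit read from the data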;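 note: cells challenged with 10 nM apelin-13 agonist together with compound; plate controls were apelin-13 plus DMSO wells for no effect and DMSO wells lacking apelin-13 for full effect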
APJ agonist = APJ receptor agonism | P35414 | CHO-K1 APJ PathHunter beta-arrestin, luminescence; 0% DMSO wells, 100% apelin | activation, % at 20 µM | 330,000 tested, 0.11% active | AID 2520;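 active = activation more than six SD over the plate average, tested at 20 µM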;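 note: 0% = DMSO alone and 100% = apelin-13 at 10 nM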
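Test system: CHO-K1 APJ beta-arrestin complementation cell line | Compound: Single test compound dose, 20 µM final, 1% DMSO | Incubation: Compound 90 min 25 °C, reagent 1 h | Measured by: beta-gal luminescence | Read-out basis: APJ–arrestin association signal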
EBI2 block = blocks human EBI2 receptor beta-arrestin signaling; EBI2 beta-arrestin recruitment, luminescence, 7a,25-OHC stimulated; inhibition, % at 5 µM; 360,000 tested, 0.81% active; in the data active = inhibition above about 38%;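 note: enzyme fragment complementation signal reports receptor beta-arrestin coupling in cells; 0% = agonist plus DMSO wells and 100% = wells without agonist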
CCR6 antag = antagonists of human CCR6 receptor; P51684; CHO-K1 CCR6 PathHunter beta-arrestin, luminescence, CCL20-stimulated; inhibition, % at 20 µM; 340,000 tested, 0.49% active;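 active = compounds whose inhibition of the agonist-driven luminescence signal at 20 µM reaches about 50%, limit read from the data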;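 note: cells stimulated with CCL20 at 14 nM final; plate controls were DMSO with CCL20 for no effect and DMSO without agonist for full effect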
CXCR6 block = CXCR6 (human) receptor inhibition; O00574; CHO-K1 PathHunter CXCR6 beta-arrestin, luminescence; inhibition, % at 20 µM; 360,000 tested, 0.36% active; in the data active = inhibition above about 34%, passing the limit was not always enough;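 note: antagonist mode with CXCL16 agonist at 10 nM final; 0% = 10 nM CXCL16 with DMSO and 100% = unstimulated wells without agonist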
Target sequence (O00574 whole entry, looked up): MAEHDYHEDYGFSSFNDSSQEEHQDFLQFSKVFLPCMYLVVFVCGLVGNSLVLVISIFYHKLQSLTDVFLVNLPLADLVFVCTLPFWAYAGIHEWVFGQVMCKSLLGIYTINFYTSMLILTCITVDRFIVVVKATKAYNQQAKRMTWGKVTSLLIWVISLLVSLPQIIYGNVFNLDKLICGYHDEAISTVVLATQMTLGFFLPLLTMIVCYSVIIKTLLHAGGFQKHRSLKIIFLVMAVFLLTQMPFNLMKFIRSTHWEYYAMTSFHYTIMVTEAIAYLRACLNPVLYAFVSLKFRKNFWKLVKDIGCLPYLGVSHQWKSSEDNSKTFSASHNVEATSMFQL
* marks the source's active call; other numbers are inactive results; nt = no result given. This is a sample that favours compounds with a hit; in the whole collection about 1.5% have one here.

SMILES	APJ antag	APJ agonist	EBI2 block	CCR6 antag	CXCR6 block
COc1ccccc1CC(NC(C)=O)C(=O)NC1CCN(C(=O)c2ccc(C)cc2)CC1 (stereo unspecified)	-2	-2	-8	-4	-1
Cc1ccc(Cn2c(SCC(=O)N(C)C3CCS(=O)(=O)C3)nc3ccccc3c2=O)cc1 (stereo unspecified)	2	4	-11	5	3
Oc1csc(Cc2nc(-c3ccc4ccccc4c3)cs2)n1	35	-7	20	56*	28
O=C(CCN1C(=O)c2cccc3cccc(c23)C1=O)N1CCOCC1	-7	0	-1	5	3
CCCN(CCC)Cc1c(C(=O)N/N=C/c2c[nH]c3ccccc23)nnn1-c1nonc1N	-6	0	7	-5	-6
CN(C)c1nc(N/N=C/c2ccccc2O)nc(Nc2ccc(F)cc2)n1	20	-3	34	71*	68*
O=C(/C=C/c1cccs1)c1ccc(N2CCOCC2)cc1	14	-3	45*	7	1
Cc1cc(C)nc(N/N=C/c2ccccc2OCc2ccc(Br)cc2)n1	8	-1	-6	-1	3
COc1ccccc1N(CC(=O)NCCN1CCOCC1)S(=O)(=O)c1ccc(C)cc1	-51	7	-3	-4	0
CC(=O)N1CCC(C(=O)c2ccc(Cl)cc2)CC1	-4	-8	1	-4	-5
O=C(NN1CC(C(=O)OCc2ccccc2F)CC1=O)c1ccccc1 (stereo unspecified)	-1	15	-7	-5	-5
COCCNC(=O)/C(C#N)=C/c1ccc(N2CCOCC2)o1	0	0	-9	19	52*
Cc1ccc(C(=O)NCCN2CCN(C(=O)c3ccc(C)c(C)c3)CC2)cc1C	5	-4	13	2	3
NC(=O)c1c(NC(=O)CN2CCN(S(=O)(=O)c3ccccc3)CC2)sc2c1CCC2	5	-5	4	19	-9
COc1ccc2cc(C#N)c(SCC(=O)N3CC(=O)Nc4ccccc43)nc2c1	5	-2	74*	-5	-2
CC(=O)c1c[nH]c(C(=O)NCc2cccc(C(F)(F)F)c2)c1	-1	-4	-3	3	-2
O=C(Nc1nc(-c2ccccc2)cs1)C1CCCN(S(=O)(=O)c2ccccc2)C1 (stereo unspecified)	6	7	-14	66*	-8
NC(=S)N/N=C/c1ccc(C23CC4CC(CC(C4)C2)C3)cc1	29	-6	nt	66*	nt
O=[N+]([O-])c1ccc(O)c(/C=N/Nc2nn[nH]n2)c1	14	-3	7	nt	44*
CCOc1cc(C=C(C(=O)OC)C(=O)OC)ccc1OCc1ccc([N+](=O)[O-])cc1	-15	3	59*	24	20
O=C(C(=Cc1ccc(F)cc1)c1ccccc1)c1ccc(O)cc1	nt	nt	-3	13	0
CCO[C@H]1OC(C(=O)N2CCN(Cc3ccc4c(c3)OCO4)CC2)=C[C@@H](c2ccc3c(c2)OCO3)[C@@H]1CCCO	-3	8	16	15	-1
CCOC(=O)/C(=C/c1ccc(OC(F)F)cc1)C1=Nn2c(nnc2-c2ccc(Cl)cc2)SC1	nt	nt	48*	36	16
Cc1cccc2c(N=Nc3ccc(S(=O)(=O)Nc4cccc(Cl)c4)cc3[N+](=O)[O-])c(O)[nH]c12	14	-3	2	58*	19
CNCc1ccccc1Sc1cc(O)ccc1O	-54	4	-3	84*	40
SMILES	APJ antag	APJ agonist	EBI2 block	CCR6 antag	CXCR6 block
CSc1ccc(CN2CCC2(C)C(=O)NCc2cccs2)cc1 (stereo unspecified)	nt	nt	2	nt	1
O=C(NCc1ccc(Cl)cc1)C1CCN(C(=O)c2ccco2)CC1	17	-2	-3	22	8
COc1ccc(N2CSC3=C(C#N)C(c4cc(OC)c(OC)cc4OC)CC(=O)N3C2)c(OC)c1 (stereo unspecified)	-16	25*	-7	-10	-8
CCCCCCCCN1C(=O)[C@H](CC(=O)NCc2ccc(OC)c(OC)c2)C[C@@]2(C(=O)OC)CC(C)(C)CC=C12	nt	nt	9	nt	nt
C=CCN1C(=O)c2ccc(C(=O)OCC(=O)N(CC)c3c(N)n(Cc4ccccc4)c(=O)[nH]c3=O)cc2C1=O	nt	nt	-8	0	-4
CN(C)c1ccc(C(c2ccc(N(C)C)cc2)C(O)c2ccccc2)cc1 (stereo unspecified)	nt	nt	-4	8	-2
COC1=C(Br)C(=O)c2ncccc2C1=O	nt	nt	-27	79*	59*
CC(C)(C)C(=O)/C(=C\c1ccc([N+](=O)[O-])cc1)n1cncn1	70*	-7	nt	nt	nt
N#C/C(C(=O)Nc1ccc(Cl)cc1)=C(/S)Nc1ccccc1	0	2	57*	8	1
NS(=O)(=O)Oc1ccccc1	-72	7	-8	0	2
COc1ccccc1C(=O)NNC1=C(C(=O)C(F)(F)F)CCC1	19	-3	9	59*	44*
CN(C)c1ccc(C(=O)/C=C/c2ccccc2)cc1	10	-3	76*	21	7
COc1ccccc1-c1sc2ccccc2c1-c1cnc(N2CCOCC2)nc1	nt	nt	23	nt	2
Cc1cccc2cc(C#N)c(SCC(=O)N3CC(=O)Nc4ccccc43)nc12	7	4	57*	13	1
Cc1cccc(C2(c3cccc(C)c3)CC2C(=O)Nc2ccc([N+](=O)[O-])cc2O)c1 (stereo unspecified)	-24	0	20	58*	14
Cc1ccccc1/C=N/n1c(-c2cc(-c3ccccc3)n[nH]2)n[nH]c1=S	17	3	24	18	6
O=C1Nc2ccccc2C1=Nc1ccc(Cl)cc1	nt	nt	17	65*	33
C(=C\c1sc(Nc2ccccc2)n[n+]1-c1ccccc1)/c1ccccc1	nt	nt	-4	66*	26
Cc1nn(-c2ccccc2)c2sc(C(=O)N(CC(=O)NC(C)(C)C)Cc3ccco3)cc12	11	-2	9	57*	5
Cc1cc(=O)n2nc(N3CCC(C(=O)NCc4ccco4)CC3)sc2n1	9	0	3	5	-2
O=C(Nc1cccc(OC(F)(F)F)c1)c1cccc2c(-c3cccnc3)coc12	nt	nt	6	nt	0
